Assay outcomes: PubChem BioAssay, Johns Hopkins Ion Channel Center
Kir21 block: Kir2.1 (mouse) channel inhibition. B-score at 10 µM. 310,000 compounds, 0.85% hits. P35561. HEK293-Kir2.1, FluxOR thallium flux fluorescence; active compounds read low;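 active = fluorescence ratio B-score at or below minus 3 SD of library scores, with starting-brightness B-score within 2 SD, cut at about -4.2 in these data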;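 also: channel flux triggered by added potassium and thallium sulfate stimulus; B-score of peak minus minimum fluorescence over baseline after thallium stimulus; more negative B-score means stronger Kir2.1 block with less thallium influx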
KCNK9 block: inhibitors of human KCNK9 two-pore domain potassium channel | HEK293 KCNK9, FluxOR thallium flux fluorescence; active compounds read low | 310,000 compounds, 1.2% hits | B-score at 10 µM | Q9NPC2;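 active = ratio B-score over 3 SD below the library mean, with starting fluorescence within 5 SD of its mean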;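 also: negative B-score means less thallium flux so channel inhibition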
KCNK3 block: human KCNK3 channel inhibition, primary screen; O14649; CHO-KCNK3 thallium flux, FluxOR fluorescence; active compounds read low; B-score at 10 µM; 340,000 compounds, 0.84% hits; AID 602410;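 active = B-score under library mean minus 4 SD, starting fluorescence ratio at most library mean plus 5 SD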;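 also: more negative B-score means stronger inhibition of thallium flux through KCNK3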
Target sequence (O14649 whole entry, looked up): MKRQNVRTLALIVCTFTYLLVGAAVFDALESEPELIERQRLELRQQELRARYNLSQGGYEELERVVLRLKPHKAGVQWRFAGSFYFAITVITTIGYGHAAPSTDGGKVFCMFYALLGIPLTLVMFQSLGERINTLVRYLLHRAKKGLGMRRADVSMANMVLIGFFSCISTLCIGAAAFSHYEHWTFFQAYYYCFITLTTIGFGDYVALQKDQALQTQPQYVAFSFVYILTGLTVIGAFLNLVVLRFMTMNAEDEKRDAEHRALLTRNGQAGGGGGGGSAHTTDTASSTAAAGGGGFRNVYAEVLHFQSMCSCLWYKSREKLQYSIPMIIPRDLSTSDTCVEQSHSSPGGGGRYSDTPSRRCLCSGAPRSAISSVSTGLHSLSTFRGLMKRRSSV
hERG rescue: hERG (human) protection from proarrhythmic block; 310,000 compounds, 0.51% hits; AID 1511; CHO-hERG, FluxOR thallium flux, dofetilide IC70 present; activation (rescue from dofetilide block), less the hit threshold, % at 10 µM;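 active = activation above the mean of controls blocked by dofetilide plus 5 SD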;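 also: thallium influx through hERG after potassium depolarization seen as dye fluorescence rise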
KCNQ1 pot: human KCNQ1 channel potentiation or activation | 310,000 compounds, 0.35% hits | B-score at 10 µM | CHO-K1 KCNQ1, thallium flux FluxOR fluorescence; active compounds read high;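 active = fluorescence ratio B-score, a plate-corrected score, at least three library SD, with initial intensity B-score within 5 SD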
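Assay system: stable KCNQ1 CHO-K1 line; medium: assay buffer, equal DMSO in all wells; timing: 90 min dye loading and 20 min compound exposure, both at room temperature; technique: kinetic FluxOR thallium fluorescence, 10-s 1-Hz baseline, 110-s post-stimulus read; read-out basis: B score of baseline-normalized fluorescence ratio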
KCNQ1 inh: human KCNQ1 channel inhibition; P51787; CHO-K1 KCNQ1, FluxOR thallium flux fluorescence; active compounds read high; B-score at 10 µM; 310,000 compounds, 1.3% hits;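 active = compounds whose thallium flux B-score, printed positive for inhibition, exceeds three library SD while starting fluorescence stays within three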;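 also: channel opened by potassium depolarization with thallium stimulus after 20 min compound exposure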
Numbers without * were called inactive; i = inactive; · = not tested or not shown. Shown are actives, neighbours in structure and some others; about 3.7% of the full set was active somewhere.

SMILES	Kir21 block	KCNK9 block	KCNK3 block	hERG rescue	KCNQ1 pot	KCNQ1 inh
O=C1c2cccc3c([N+](=O)[O-])ccc(c23)C(=O)N1c1ccc(Cl)cn1	-4.95*	i	i	-19.1	i	7*
CCCCn1nnc(NC(=O)C(c2ccccc2)c2ccccc2)n1	-1.6	i	i	-21.9	i	i
CCSc1cc(N2CC(C)OC(C)C2)nc(-c2ccccc2Cl)n1 (stereo unspecified)	0.34	i	-9.13*	0.9	i	i
COC(=O)c1ccc(N2CCOCC2)c(NC(=O)c2cccnc2)c1	-0.08	i	i	-11.6	i	i
O=C(NCCc1ccc(Cl)cc1Cl)c1cncc(Br)c1	0.09	i	i	-4.6	i	i
Cc1cc(Cl)c(OCCOCCN2CCN(C)CC2)c(Br)c1	-0.05	i	i	-7.9	i	i
Cc1ccc(C2=NN(C(=O)CCC(=O)O)C(c3ccc4c(c3)OCO4)C2)cc1 (stereo unspecified)	-0.92	i	i	-8.2	i	i
COc1ccccc1C(=O)COC(=O)Cn1[nH]c(=O)c2ccccc2c1=O	0.4	i	i	-15.5	i	i
C=CCN1C(=O)/C(=C2/Sc3ccc(OC)cc3N2CC)SC1=S	1.49	i	i	-3.8	i	6*
Clc1ccc(C(c2ccccc2)N2CCN(c3ccccn3)CC2)cc1 (stereo unspecified)	-1.94	-7.26*	i	-9.1	i	i
CN(Cc1ccccc1)C(=O)C1CCCN(Cc2ccc(Cl)cc2)C1 (stereo unspecified)	-4.25*	i	i	-3.7	i	i
Cc1nc(NC(=S)NC(=O)c2cccs2)ccc1Br	-2.6	i	i	-6.4	13*	i
CC1CN(c2ccc([N+](=O)[O-])c(NCCOc3ccccc3)c2)CCN1 (stereo unspecified)	-5.13*	i	i	-7.5	i	i
COC(=O)c1sc(NC(=S)NC(=O)c2ccc(F)cc2)nc1C	-1.3	i	·	-3.7	i	i
CSC(C(=O)c1cc2ccccc2o1)c1ccccc1 (stereo unspecified)	-1.03	i	i	-6.0	15*	i
COC(=O)c1c(NS(=O)(=O)Cc2ccccc2)sc2c1CCCC2	-0.48	i	i	17.7*	13*	i
COc1ccc(CC(=O)Nc2ccc(C)c(S(=O)(=O)N3CCCCCC3)c2)cc1	·	·	i	·	·	·
COc1cc(S(=O)(=O)NCC2COCCO2)ccc1-n1cnnn1 (stereo unspecified)	-0.01	i	i	5.8*	i	i
O=C(NC(=S)NCc1ccccc1)c1ccc(Br)o1	-1.41	i	i	39.1*	59*	i
O=C(N/N=C/c1ccc(Sc2ccccn2)o1)c1cc2ccccc2cc1O	1.74	i	i	1.1	18*	i
CN(CC(=O)Nc1ccccc1Br)C(=O)CN1CCN(Cc2ccc(Cl)cc2)CC1	·	·	i	·	·	·
COc1ccc(-c2nn(-c3ccccc3)cc2C(=O)NC2CC2)cc1	·	·	i	·	·	·
CC(/C=N/n1c(-c2cc(C)[nH]n2)n[nH]c1=S)=C\c1ccco1	0.07	i	i	-7.1	i	i
CNC(=S)Nc1sc2c(c1C(=O)OC)CCC2	0.15	i	i	11.0*	16*	i
Clc1ccc(OCc2nc(-c3ccc(Br)o3)no2)cc1	-0.06	i	i	-5.2	i	i
SMILES	Kir21 block	KCNK9 block	KCNK3 block	hERG rescue	KCNQ1 pot	KCNQ1 inh
Cc1[nH]c2ccccc2c1CC#N	0.23	i	i	-8.8	i	i
COc1ccc(OC)c(CCNC(=O)CSc2ccsc2[N+](=O)[O-])c1	-0.04	i	i	-2.9	i	i
CCc1ccc(OCC(=O)Nc2ccncc2)c(Br)c1	-0.15	i	i	-8.1	i	i
Cc1ccc(S(=O)(=O)N2CCc3ccccc3C2)cc1C	-0.18	i	i	-3.8	i	i
CCc1ccc(-n2cc(-c3ccc(F)cc3)[n+]3c2SCCC3)cc1	-1.14	i	i	-17.7	i	6*
O=C(COC(=O)c1ccccc1)Nc1cc(S(=O)(=O)N2CCCCCC2)ccc1Cl	·	·	i	·	·	·
